# Data from ChEMBL document CHEMBL5058577, “EUbOPEN Chemogenomics Library 2 (Multiplex)” (2022).
# Test system: Fibroblast
# Assay: Multiplex assay against human fibroblast
# Assay type: toxicity, cell-based
# In short: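 Tubulin, mitochondrial-mass and membrane-permeability phenotypes are per cents of healthy-nucleus cells. Cells were gated by CellPathfinder machine learning into Hoechst high-intensity objects or normal cells, normal cells into healthy, pyknosed or fragmented nuclei, and pyknosed cells into mitotic or apoptotic. Before that, live cells stained at seeding with Hoechst33342, BioTracker Green Microtubule Cytoskeleton Dye, MitoTracker Red and Annexin V Alexa Fluor 680 were imaged on a CQ1 microscope at 37°C and 5% CO2 after compound addition.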
# [1] = 12 h, 1 µM, compound concentration 1 uM, replicate 1
# [2] = 12 h, 1 µM, compound concentration 1 uM, replicate 2
# [3] = 12 h, 10 µM, compound concentration 10 uM, replicate 1
# [4] = 12 h, 10 µM, compound concentration 10 uM, replicate 2
# [5] = 24 h, 1 µM, compound concentration 1 uM, replicate 1
# [6] = 24 h, 1 µM, compound concentration 1 uM, replicate 2
# [7] = 24 h, 10 µM, compound concentration 10 uM, replicate 1
# [8] = 24 h, 10 µM, compound concentration 10 uM, replicate 2
# [9] = 48 h, 1 µM, compound concentration 1 uM, replicate 1
# [10] = 48 h, 1 µM, compound concentration 1 uM, replicate 2
# [11] = 48 h, 10 µM, compound concentration 10 uM, replicate 1
# [12] = 48 h, 10 µM, compound concentration 10 uM, replicate 2
smiles,measurement,setting,value
COc1ccc2c(c1OCc1ccccc1)C[C@@H](C(=O)O)N(C(=O)C(c1ccccc1)c1ccccc1)C2 [OLODANRIGAN],Population Apoptotic (%),[1],46%
same,Population Fragmented Nuclei (%),[1],17%
same,Population Healthy Nuclei (%),[1],63%
same,Population Hoechst High Intensity Objects (%),[1],7%
same,Population Membrane Permeable-Phenotype (%),[1],1%
same,Population Mitochondria Different-Phenotype (%),[1],2%
same,Population Mitotic Cells (%),[1],53%
same,Population Normal (%),[1],92%
same,Population Pyknosed Nuclei (%),[1],19%
same,Population Tubulin-Different-Phenotype (%),[1],29%
same,Total Cell Count,[1],157
same,Population Apoptotic (%),[2],38%
same,Population Fragmented Nuclei (%),[2],21%
same,Population Healthy Nuclei (%),[2],50%
same,Population Hoechst High Intensity Objects (%),[2],1%
same,Population Membrane Permeable-Phenotype (%),[2],9%
same,Population Mitochondria Different-Phenotype (%),[2],5%
same,Population Mitotic Cells (%),[2],61%
same,Population Normal (%),[2],98%
same,Population Pyknosed Nuclei (%),[2],27%
same,Population Tubulin-Different-Phenotype (%),[2],57%
same,Total Cell Count,[2],154
same,Population Apoptotic (%),[3],31%
same,Population Fragmented Nuclei (%),[3],11%
same,Population Healthy Nuclei (%),[3],65%
same,Population Hoechst High Intensity Objects (%),[3],0%
same,Population Membrane Permeable-Phenotype (%),[3],1%
same,Population Mitochondria Different-Phenotype (%),[3],7%
same,Population Mitotic Cells (%),[3],68%
same,Population Normal (%),[3],99%
same,Population Pyknosed Nuclei (%),[3],23%
same,Population Tubulin-Different-Phenotype (%),[3],28%
same,Total Cell Count,[3],140
same,Population Apoptotic (%),[4],34%
same,Population Fragmented Nuclei (%),[4],18%
same,Population Healthy Nuclei (%),[4],54%
same,Population Hoechst High Intensity Objects (%),[4],5%
same,Population Membrane Permeable-Phenotype (%),[4],6%
same,Population Mitotic Cells (%),[4],65%
same,Population Normal (%),[4],94%
same,Population Pyknosed Nuclei (%),[4],26%
same,Population Tubulin-Different-Phenotype (%),[4],46%
same,Total Cell Count,[4],162
same,Population Apoptotic (%),[5],65%
same,Population Fragmented Nuclei (%),[5],18%
same,Population Healthy Nuclei (%),[5],66%
same,Population Hoechst High Intensity Objects (%),[5],6%
same,Population Membrane Permeable-Phenotype (%),[5],0%
same,Population Mitochondria Different-Phenotype (%),[5],1%
same,Population Mitotic Cells (%),[5],34%
same,Population Normal (%),[5],93%
same,Population Pyknosed Nuclei (%),[5],15%
same,Population Tubulin-Different-Phenotype (%),[5],26%
same,Total Cell Count,[5],159
same,Population Apoptotic (%),[6],38%
same,Population Fragmented Nuclei (%),[6],21%
same,Population Healthy Nuclei (%),[6],53%
same,Population Hoechst High Intensity Objects (%),[6],2%
same,Population Membrane Permeable-Phenotype (%),[6],9%
same,Population Mitochondria Different-Phenotype (%),[6],7%
same,Population Mitotic Cells (%),[6],61%
same,Population Normal (%),[6],97%
same,Population Pyknosed Nuclei (%),[6],25%
same,Population Tubulin-Different-Phenotype (%),[6],46%
same,Total Cell Count,[6],146
same,Population Apoptotic (%),[7],53%
same,Population Fragmented Nuclei (%),[7],10%
same,Population Healthy Nuclei (%),[7],68%
same,Population Hoechst High Intensity Objects (%),[7],2%
same,Population Membrane Permeable-Phenotype (%),[7],1%
same,Population Mitochondria Different-Phenotype (%),[7],3%
same,Population Mitotic Cells (%),[7],46%
same,Population Normal (%),[7],97%
same,Population Pyknosed Nuclei (%),[7],21%
same,Population Tubulin-Different-Phenotype (%),[7],21%
same,Total Cell Count,[7],136
same,Population Apoptotic (%),[8],58%
same,Population Fragmented Nuclei (%),[8],17%
same,Population Healthy Nuclei (%),[8],62%
same,Population Hoechst High Intensity Objects (%),[8],3%
same,Population Membrane Permeable-Phenotype (%),[8],4%
same,Population Mitochondria Different-Phenotype (%),[8],4%
same,Population Mitotic Cells (%),[8],41%
same,Population Normal (%),[8],96%
same,Population Pyknosed Nuclei (%),[8],19%
same,Population Tubulin-Different-Phenotype (%),[8],50%
same,Total Cell Count,[8],153
same,Population Apoptotic (%),[9],42%
same,Population Fragmented Nuclei (%),[9],27%
same,Population Healthy Nuclei (%),[9],58%
same,Population Hoechst High Intensity Objects (%),[9],3%
same,Population Membrane Permeable-Phenotype (%),[9],0%
same,Population Mitochondria Different-Phenotype (%),[9],2%
same,Population Mitotic Cells (%),[9],57%
same,Population Normal (%),[9],96%
same,Population Pyknosed Nuclei (%),[9],14%
same,Population Tubulin-Different-Phenotype (%),[9],20%
same,Total Cell Count,[9],154
same,Population Apoptotic (%),[10],41%
same,Population Fragmented Nuclei (%),[10],31%
same,Population Healthy Nuclei (%),[10],52%
same,Population Hoechst High Intensity Objects (%),[10],1%
same,Population Membrane Permeable-Phenotype (%),[10],1%
same,Population Mitochondria Different-Phenotype (%),[10],4%
same,Population Mitotic Cells (%),[10],58%
same,Population Normal (%),[10],98%
same,Population Pyknosed Nuclei (%),[10],15%
same,Population Tubulin-Different-Phenotype (%),[10],40%
same,Total Cell Count,[10],156
same,Population Apoptotic (%),[11],57%
same,Population Fragmented Nuclei (%),[11],15%
same,Population Healthy Nuclei (%),[11],69%
same,Population Hoechst High Intensity Objects (%),[11],5%
same,Population Membrane Permeable-Phenotype (%),[11],1%
same,Population Mitochondria Different-Phenotype (%),[11],5%
same,Population Mitotic Cells (%),[11],42%
same,Population Normal (%),[11],94%
same,Population Pyknosed Nuclei (%),[11],15%
same,Population Tubulin-Different-Phenotype (%),[11],27%
same,Total Cell Count,[11],146
same,Population Apoptotic (%),[12],61%
same,Population Fragmented Nuclei (%),[12],29%
same,Population Healthy Nuclei (%),[12],58%
same,Population Hoechst High Intensity Objects (%),[12],7%
same,Population Membrane Permeable-Phenotype (%),[12],3%
same,Population Mitotic Cells (%),[12],38%
same,Population Normal (%),[12],92%
same,Population Pyknosed Nuclei (%),[12],12%
same,Population Tubulin-Different-Phenotype (%),[12],45%
same,Total Cell Count,[12],163
